Bioassay records deposited in PubChem BioAssay by several laboratories.
Only some compounds are listed: those with a hit (about 3.8% of all), similar ones and a draw of the others.
SDO1 yeast rescue: restores growth of sdo1-depleted yeast; S. cerevisiae sdo1-depleted JHY4D growth rescue, OD600 30 h; stronger effect = higher value; pdr5 snq2 efflux-pump mutant strain; z-score at 10 µM; 140,000 compounds, 0.21% hits; AID 817;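 active means z-score above 3 at both the 24 hr and the 30 hr optical density reads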;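 further: z-score against mean and SD of all compound wells on the same plate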
Yeast lifespan up: yeast lifespan extension; AID 775; inhibition of the nicotinamide effect, % at 10 µM; 130,000 compounds, 0.68% hits; S. cerevisiae growth with nicotinamide, OD615; deaD strain in restrictive glucose medium;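 active means inhibition above a set limit, placed 3 SD over the median of all compounds, cut at about 26% in these data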;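 further: 0% = nicotinamide-treated wells and 100% = cells grown without nicotinamide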
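Assay system: DeaD-strain S. cerevisiae. Medium: CSMM-D glucose medium, restrictive. Reagent: nicotinamide, 1.5 mM, co-present with compound. Compound: 10 µM single point, 0.25% DMSO. Schedule: culture preincubation 4 h, compound exposure 48 h, both 30 °C. Detection: absorbance at 615 nm.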
Measles CPE: protection of cells from measles virus; 140,000 compounds, 1.5% hits; AID 841; protection (pct of control), % at 4 µM; Measles virus-infected cells, CPE protection, absorbance; in the data active means protection mostly above about 24%, no sharp cut-off; inactive means mostly below about 26%
Yeast growth inh: reduces growth of yeast BB579 in restrictive medium; S. cerevisiae BB579 growth, OD615, 48 h; inhibition, % at 10 µM; 140,000 compounds, 0.51% hits;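 active means inhibition above a set limit, 3 SD over the mean compound inhibition, cut at about 44% in these data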
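System: Saccharomyces cerevisiae DeaD strain BB579, replicative lifespan model yeast. Buffer or medium: restrictive glucose-based CSMM-D medium. Doses: one dose, 10 µM compound with 0.25% DMSO. Timing: 4 h preincubation and 48 h exposure at 30 °C. Detection: turbidity as optical density at 615 nm. Benchmarks: amphotericin B 10 µg/mL, positive.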
RAM inhibit: inhibitors of the yeast RAM network; S. cerevisiae dse1pr::URA3 reporter, 5-FOA growth OD615, 2 d; analog-sensitive cbk1-as2 kinase mutant strain; inhibition, % at 50 µM; 190,000 compounds, 1.8% hits; AID 868;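 active means inhibition above a set limit, 3 SD over mean compound inhibition, cut at about 8.4% in these data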;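 further: 0% = DMSO-only wells with no growth and 100% = 10 µM 1-NA-PP1 full growth; inhibition rescues growth on 5-FOA so higher OD means more RAM inhibition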
Active calls of the source: *; / = no result shown; + = active, no number.

SMILES | SDO1 yeast rescue | Yeast lifespan up | Measles CPE | Yeast growth inh | RAM inhibit
CCCOC(=O)Nc1cc(OC)ccc1[N+](=O)[O-] | / | / | / | / | -1
CC1(C)CC(CCNS(=O)(=O)c2ccccc2)(c2ccccc2)CCO1 (centres undefined) | -1.2 | 4 | 3 | -28 | 0
Cc1nn(-c2nc3ccccc3s2)c(C)c1Oc1ccccc1O | -2.5 | -9 | 44* | -13 | 2
Cc1nn(-c2ccc(F)cc2)c2sc(C(=O)O)cc12 | 0.73 | -9 | 28 | 43* | 1
O=c1/c(=C/c2cccc3ccccc23)sc2ncnn12 | -1.1 | 29* | 27 | -20 | 3
CCCOc1ccc(NC(=O)OC2CCN(C)CC2)cc1 | 0.78 | 6 | 2 | -41 | 0
Cc1cccc2cc(C#N)c(NCCNS(=O)(=O)c3ccc4c(c3)OCCO4)nc12 | -1.1 | -14 | 21 | -27 | 7
COc1cccc(C2=NOC(C(=O)NCc3ccccc3)C2)c1 (centres undefined) | -0.11 | -20 | 23* | -5 | 1
Cc1ccc(NC(=O)C2C(c3ccccc3)C=CC(c3ccccc3)C2C(=O)O)cc1 (centres undefined) | -0.26 | 30* | 27* | -19 | 1
COC(=O)c1sc2ncn(-n3c(C)ccc3C)c(=O)c2c1C | -0.42 | 85* | 6 | -73 | 1
Cc1ccc(Cl)cc1Nc1nc(-c2sc(NC(=O)c3ccccc3)nc2C)cs1 | -0.34 | -4 | 4 | -84 | 9.3*
CC1Cc2nc(SCC(=O)Nc3nc4ccccc4s3)n(C)c(=O)c2S1 (centres undefined) | 0.34 | -11 | 14 | -36 | 3
COc1ccccc1Nc1nc2nonc2nc1N1CCC(C)CC1 | -0.93 | 3 | 78* | -20 | 6
N#C/C(=C(/O)CN1CCN(c2ccccc2F)CC1)c1nc(-c2ccc(Cl)cc2)cs1 | -0.64 | -3 | 5 | -23 | 3
CCn1c(SCC(=O)Nc2sc3c(c2C#N)CCCC3)nnc1-c1ccncc1 | 0.79 | / | 18 | -40 | 11*
Fc1ccc(Sc2ccccc2CNC2=NCCN2)cc1 | -0.85 | 10 | 3 | -18 | 1
O=C(COC(=O)c1cccc([N+](=O)[O-])c1)c1ccc(OCc2ccccc2)cc1 | -1 | -1 | 34 | -33 | 6
Cc1ccc(S(=O)(=O)Nc2c3ccccc3nc(=O)n2-c2ccccc2)cc1 | -0.52 | -5 | 35* | -10 | 4
O=C(/C=C/NNC(=O)c1cccc(Br)c1)c1cccc(Br)c1 | 0.49 | 28* | 4 | -109 | 2
O=C(O)Cn1ncc2c1-c1ccoc1CC2 | 1.2 | -2 | 9 | -71 | 0
O=C(Nc1ccncc1)C1COc2ccccc2O1 (centres undefined) | -0.49 | 2 | 16 | -4 | 0
COC(=O)N/N=C/c1c(C)c(C(=O)c2ccc(F)cc2)n2ccccc12 | -1.6 | -2 | 24 | -30 | 0
Cc1cccc(N=Cc2c(O)cc(C)oc2=O)c1 | / | / | / | / | 0
C/C(N)=C(/C#N)C(=O)CSc1nc(C2CCCCC2)n(-c2ccccc2)n1 | -1.6 | 59* | 1 | 13 | 0
CC(/C=C1\SC(=S)N(NC(=O)c2ccc(O)cc2)C1=O)=C\c1ccccc1 | -1.5 | -7 | 22 | -46 | 3
SMILES | SDO1 yeast rescue | Yeast lifespan up | Measles CPE | Yeast growth inh | RAM inhibit
CCCCOC(=O)n1c(=O)oc2cc(S(=O)(=O)N3CCCCC3)ccc21 | -0.95 | 68* | 9 | -46 | 1
N#C/C(=C(/O)CN1CCCCC1)c1nc(-c2ccc(Cl)cc2)cs1 | -0.42 | 11 | 81* | -43 | 2
Cc1ccc(-n2c(C)cc(C(=O)COC(=O)C3=NNC(=O)CC3)c2C)cc1 | -0.11 | -3 | 29* | -19 | 0
O=C(c1ccc(Cl)cc1)C(Cn1cncn1)C(Sc1ccccc1)c1ccccc1 (centres undefined) | -1.9 | 2 | 1 | -70 | 9.8*
COc1ccc(-n2c(C)cc(SC)c(C(C)=O)c2=S)cc1 | 0.38 | -4 | 98* | -47 | 0
O=C(Nc1ccccc1SCC1CSc2nc3ccccc3c(=O)n21)c1cccc(Cl)c1 (centres undefined) | 0.39 | -12 | 36* | -23 | 0
NC(=O)Cn1c(=O)n(CCc2ccccc2)c(=O)c2c3c(sc21)CCCC3 | -1.1 | -7 | 11 | -5 | 0
Cc1onc(-c2c(Cl)cccc2Cl)c1C(=O)c1c[nH]c(C(=O)NCC2CCCO2)c1 (centres undefined) | / | / | / | / | 3
O=C(CSc1nc(-c2ccccc2)cs1)Nc1nccs1 | -1.4 | -10 | 26 | -1 | 4
O=[N+]([O-])c1cc(-n2cnnn2)ccc1N1CCC(Cc2ccccc2)CC1 | -1.7 | 35 | 6 | -99 | 8.9*
Cc1ccccc1NC(=O)OCc1cccnc1Sc1ccc(Cl)cc1 | -0.68 | -9 | 5 | -25 | 9.9*
COc1ccc(C(=O)Cc2nnc(C)s2)cc1 | 0 | -4 | 7 | -2 | 0
COC(=O)CSc1ccc(S(=O)(=O)N2CCCCCC2)cc1[N+](=O)[O-] | / | / | / | / | 1
CCOCCCNC(=S)NNC(=O)CCn1nc(C)c(Br)c1C | 1 | -9 | 39* | -26 | 1
O=C(COC(=O)C1c2ccccc2Oc2ccccc21)NC1CCS(=O)(=O)C1 (centres undefined) | -0.18 | -27 | + | -35 | 3
Nc1ccc(-c2cnc(-c3ccc(N)cc3)nc2)cc1 | 0.35 | -26 | 69* | -50 | 2
Cc1ccc(S(=O)(=O)C(C#N)c2nc3ccccc3nc2N2CCCC2)cc1 (centres undefined) | -0.76 | 72* | 32 | -60 | 2
CN(C)c1ccc(C(=O)C(O)c2ccccc2)cc1 (centres undefined) | 1.3 | / | 19 | -47 | 0
CN=c1scc(C)n1/N=C/c1cc(Br)c(O)c(Br)c1 | / | / | / | / | 10*
CC(C)OC(=O)CC(=O)CSc1nc2c(c(-c3cccs3)c1C#N)CCC2 | -1.1 | 7 | 7 | -29 | 10*
CCSc1nnc(NC(=O)c2nc3nc(C)cc(C)n3n2)s1 | / | / | / | / | 1
O=C(CSC1=NCCN1)C1COc2ccccc2O1 (centres undefined) | -0.48 | -11 | 31* | -28 | 2
CCc1ccccc1NC(=S)NCCSc1ccc(Cl)cc1 | / | / | / | / | 10*
COc1ccc(-c2cc(C(=O)NCCc3ccccc3)no2)cc1OC | -1.3 | -11 | 4 | -48 | 3
COc1ccc(OC)c(-c2csc(NC(=O)Cc3cccs3)n2)c1 | / | / | / | / | 8.6*
O=C(c1ccc(-n2c(SCc3cccc(F)c3)nc3ccccc3c2=O)cc1)N1CCOCC1 | -0.6 | -7 | 17 | -2 | 2
